Laboratory results from ChEMBL document CHEMBL1148007, “Synthesis of new S-derivatives of clubbed triazolyl thiazole as anti-Mycobacterium tuberculosis agents” (Bioorg Med Chem, 2007).

Columns and labels:
Staphylococcus aureus = experiment: Antibacterial activity against Staphylococcus aureus at 50 to 100 uM after 24 hrs by well diffusion method; format: functional
How it was run: (§1)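 Nutrient agar plates with 10 mm wells cut by cork borer; 24-h subcultured bacteria swabbed on. Compounds dissolved in chloroform, 50 to 100 μM added to wells, gentamycin as standard. Incubated 24 h at 24–28 °C; inhibition zone diameter measured and converted to percent inhibition.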

Escherichia coli = experiment: Antibacterial activity against Escherichia coli at 50 to 100 uM after 24 hrs by well diffusion method; format: functional; how it was run: as §1
[1] = tested on: Mycobacterium tuberculosis; experiment: Antitubercular activity against Mycobacterium tuberculosis H37Rv by MABA assay; format: functional
How it was run: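 Actives re-tested at lower concentrations against H37Rv (ATCC 27294) in BACTEC 12B medium by Microplate Alamar Blue Assay. MIC taken as lowest concentration giving […] fluorescence reduction versus controls; rifampin reference.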

Pseudomonas aeruginosa = experiment: Antibacterial activity against Pseudomonas aeruginosa at 50 to 100 uM after 24 hrs by well diffusion method; format: functional; how it was run: as §1
[2] = tested on: Mycobacterium tuberculosis; experiment: Antitubercular activity against Mycobacterium tuberculosis H37Rv at 6.25 ug/mL by MABA assay; format: functional; conditions: read-out: GI
How it was run: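 Primary screen against M. tuberculosis H37Rv (ATCC 27294) in BACTEC 12B medium by broth microdilution Microplate Alamar Blue Assay; fluorescent compounds run instead in BACTEC 460 radiometric system. Compounds above 95% inhibition counted active.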

[3] = Cytotoxicity against Vero-C1008 cells at 6.25 to 50 ug/mL by neutral red uptake assay; format: cell-based; conditions: chlorocebus sabaeus
How it was run: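 Vero-C-1008 cells exposed to 6.25 to 50 μg/mL compound; viability read by neutral red uptake.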

Salmonella typhi = experiment: Antibacterial activity against Salmonella typhi at 50 to 100 uM after 24 hrs by well diffusion method; format: functional, Salmonella enterica subsp. enterica serovar Typhi; parameters: unit not given here; how it was run: as §1

For `O=C(CCl)Nc1nc(Cc2nnc(S)n2NC(=O)c2cccc([N+](=O)[O-])c2)cs1`, the inhibition zone (Staphylococcus aureus) was 22 mm, the inhibition zone (Escherichia coli) was 20 mm and the MIC [1] was 6.25 µM. For the same compound, the inhibition zone (Pseudomonas aeruginosa) was 22 mm, the inhibition of growth at 6.25 µg/mL [2] was 96% and the Activity [3] was “Non-toxic”. It also gave an Inhibition (Salmonella typhi) of 16.

`Nn1c(S)nnc1Cc1csc(NC(=O)c2ccccc2)n1` showed an inhibition zone (Staphylococcus aureus) of 22 mm, an inhibition zone (Escherichia coli) of 18 mm and an MIC [1] of 6.25 µM. The inhibition zone (Pseudomonas aeruginosa) was 20 mm, the inhibition of growth at 6.25 µg/mL [2] was 96% and the Activity [3] was “Non-toxic”. The Inhibition (Salmonella typhi) was 14.

In the case of `CC(=O)Nc1nc(Cc2nnc(SCC(=O)NN)n2NC(=O)c2cccc([N+](=O)[O-])c2)cs1`, the inhibition zone (Staphylococcus aureus) is reported as 19 mm, the inhibition zone (Escherichia coli) is reported as 22 mm and the MIC [1] is reported as 6.25 µM. The inhibition zone (Pseudomonas aeruginosa) was 23 mm, the inhibition of growth at 6.25 µg/mL [2] was 100% and the Activity [3] was “Non-toxic”. For the same compound, the Inhibition (Salmonella typhi) was 17.

Compound `N#CCSc1nnc(Cc2csc(NCCC(=O)O)n2)n1NC(=O)c1ccc(Cl)cc1` has an inhibition zone (Staphylococcus aureus) of 30 mm, an inhibition zone (Escherichia coli) of 21 mm and an MIC [1] of 3.13 µM. For the same compound, the inhibition zone (Pseudomonas aeruginosa) was 29 mm, the inhibition of growth at 6.25 µg/mL [2] was 100% and the Activity [3] was “Non-toxic”. For the same compound, the Inhibition (Salmonella typhi) was 25.

In the case of `CC(=O)Nc1nc(Cc2nnc(SCC(=O)N/N=C/c3ccccc3)n2NC(=O)c2cccc([N+](=O)[O-])c2)cs1`, the inhibition zone (Staphylococcus aureus) is reported as 30 mm, the inhibition zone (Escherichia coli) is reported as 24 mm and the MIC [1] is reported as 0.78 µM. The inhibition zone (Pseudomonas aeruginosa) was 31 mm, the inhibition of growth at 6.25 µg/mL [2] was 100% and the Activity [3] was “Non-toxic”. For the same compound, the Inhibition (Salmonella typhi) was 26.

For `O=C(Nc1nc(Cc2nnc(S)n2NC(=O)c2ccc(Cl)cc2)cs1)c1ccccc1`, the inhibition zone (Staphylococcus aureus) was 16 mm, the inhibition zone (Escherichia coli) was 10 mm and the MIC [1] was 6.25 µM. For the same compound, the inhibition zone (Pseudomonas aeruginosa) was 10 mm, the inhibition of growth at 6.25 µg/mL [2] was 96% and the Activity [3] was “Non-toxic”. It also gave an Inhibition (Salmonella typhi) of 18.

Compound `CC(=O)Nc1nc(Cc2nnc(S)n2NC(=O)c2cccc([N+](=O)[O-])c2)cs1` has an inhibition zone (Staphylococcus aureus) of 16 mm, an inhibition zone (Escherichia coli) of 12 mm and an MIC [1] of 6.25 µM. For the same compound, the inhibition zone (Pseudomonas aeruginosa) was 16 mm, the inhibition of growth at 6.25 µg/mL [2] was 100% and the Activity [3] was “Non-toxic”. The Inhibition (Salmonella typhi) was 12.

For `CC(=O)Nc1nc(Cc2nnc(S)n2N)cs1`, the inhibition zone (Staphylococcus aureus) was 28 mm, the inhibition zone (Escherichia coli) was 22 mm and the MIC [1] was less than 6.25 µg/mL. For the same compound, the inhibition zone (Pseudomonas aeruginosa) was 27 mm, the inhibition of growth at 6.25 µg/mL [2] was 96% and the Activity [3] was “Non-toxic”. The Inhibition (Salmonella typhi) was 24.

`O=C(O)CCNc1nc(Cc2nnc(S)n2NC(=O)c2ccc(Cl)cc2)cs1` showed an inhibition zone (Staphylococcus aureus) of 11 mm, an inhibition zone (Escherichia coli) of 15 mm and an MIC [1] of 6.25 µM. The inhibition zone (Pseudomonas aeruginosa) was 17 mm, the inhibition of growth at 6.25 µg/mL [2] was 96% and the Activity [3] was “Non-toxic”. For the same compound, the Inhibition (Salmonella typhi) was 22.

For `NNC(=O)CSc1nnc(Cc2csc(NC(=O)CCl)n2)n1NC(=O)c1ccc(Cl)cc1`, the inhibition zone (Staphylococcus aureus) was 16 mm, the inhibition zone (Escherichia coli) was 12 mm and the MIC [1] was 6.25 µM. The inhibition zone (Pseudomonas aeruginosa) was 18 mm, the inhibition of growth at 6.25 µg/mL [2] was 96% and the Activity [3] was “Non-toxic”. It also gave an Inhibition (Salmonella typhi) of 12.

`NNC(=O)CSc1nnc(Cc2csc(NC(=O)c3ccccc3)n2)n1NC(=O)c1cccc([N+](=O)[O-])c1` showed an inhibition zone (Staphylococcus aureus) of 28 mm, an inhibition zone (Escherichia coli) of 17 mm and an MIC [1] of 6.25 µM. The inhibition zone (Pseudomonas aeruginosa) was 24 mm, the inhibition of growth at 6.25 µg/mL [2] was 100% and the Activity [3] was “Non-toxic”. It also gave an Inhibition (Salmonella typhi) of 20.

With `N#CCSc1nnc(Cc2csc(NC(=O)CCl)n2)n1NC(=O)c1cccc([N+](=O)[O-])c1` the inhibition zone (Staphylococcus aureus) was 24 mm, the inhibition zone (Escherichia coli) was 19 mm and the MIC [1] was less than 6.25 µg/mL. For the same compound, the inhibition zone (Pseudomonas aeruginosa) was 24 mm, the inhibition of growth at 6.25 µg/mL [2] was 100% and the Activity [3] was “Non-toxic”. For the same compound, the Inhibition (Salmonella typhi) was 24.

Compound `CC(=O)Nc1nc(Cc2nnc(S)n2NC(=O)c2ccc(Cl)cc2)cs1` has an inhibition zone (Staphylococcus aureus) of 16 mm, an inhibition zone (Escherichia coli) of 20 mm and an MIC [1] of 6.25 µM. For the same compound, the inhibition zone (Pseudomonas aeruginosa) was 16 mm, the inhibition of growth at 6.25 µg/mL [2] was 96% and the Activity [3] was “Non-toxic”. The Inhibition (Salmonella typhi) was 16.

Work on `O=C(Nc1nc(Cc2nnc(S)n2NC(=O)c2cccc([N+](=O)[O-])c2)cs1)c1ccccc1` yielded an inhibition zone (Staphylococcus aureus) of 11 mm, an inhibition zone (Escherichia coli) of 16 mm and an MIC [1] of 6.25 µM. For the same compound, the inhibition zone (Pseudomonas aeruginosa) was 24 mm, the inhibition of growth at 6.25 µg/mL [2] was 96% and the Activity [3] was “Non-toxic”. For the same compound, the Inhibition (Salmonella typhi) was 12.

`N#CCSc1nnc(Cc2csc(NC(=O)c3ccccc3)n2)n1NC(=O)c1cccc([N+](=O)[O-])c1` gave an inhibition zone (Staphylococcus aureus) of 28 mm, an inhibition zone (Escherichia coli) of 22 mm and an MIC [1] of less than 6.25 µg/mL. For the same compound, the inhibition zone (Pseudomonas aeruginosa) was 24 mm, the inhibition of growth at 6.25 µg/mL [2] was 96% and the Activity [3] was “Non-toxic”. The Inhibition (Salmonella typhi) was 17.

For `CC(=O)Nc1nc(Cc2nnc(SCC(=O)N/N=C/c3ccccc3)n2NC(=O)c2ccc(Cl)cc2)cs1`, the inhibition zone (Staphylococcus aureus) was 25 mm, the inhibition zone (Escherichia coli) was 20 mm and the MIC [1] was 3.13 µM. For the same compound, the inhibition zone (Pseudomonas aeruginosa) was 20 mm, the inhibition of growth at 6.25 µg/mL [2] was 96% and the Activity [3] was “Non-toxic”. It also gave an Inhibition (Salmonella typhi) of 20.

Work on `O=C(O)CCNc1nc(Cc2nnc(S)n2NC(=O)c2cccc([N+](=O)[O-])c2)cs1` yielded an inhibition zone (Staphylococcus aureus) of 28 mm, an inhibition zone (Escherichia coli) of 18 mm and an MIC [1] of 6.25 µM. The inhibition zone (Pseudomonas aeruginosa) was 25 mm, the inhibition of growth at 6.25 µg/mL [2] was 96% and the Activity [3] was “Non-toxic”. The Inhibition (Salmonella typhi) was 19.

Compound `N#CCSc1nnc(Cc2csc(NC(=O)c3ccccc3)n2)n1NC(=O)c1ccc(Cl)cc1` has an inhibition zone (Staphylococcus aureus) of 31 mm, an inhibition zone (Escherichia coli) of 27 mm and an MIC [1] of 3.13 µM. For the same compound, the inhibition zone (Pseudomonas aeruginosa) was 27 mm, the inhibition of growth at 6.25 µg/mL [2] was 96% and the Activity [3] was “Non-toxic”. It also gave an Inhibition (Salmonella typhi) of 19.

`O=C(O)CCNc1nc(Cc2nnc(SCC(=O)N/N=C/c3ccccc3)n2NC(=O)c2ccc(Cl)cc2)cs1` showed an inhibition zone (Staphylococcus aureus) of 22 mm, an inhibition zone (Escherichia coli) of 18 mm and an MIC [1] of 3.13 µM. The inhibition zone (Pseudomonas aeruginosa) was 27 mm, the inhibition of growth at 6.25 µg/mL [2] was 96% and the Activity [3] was “Non-toxic”. The Inhibition (Salmonella typhi) was 22.

In the case of `O=C(CCl)Nc1nc(Cc2nnc(S)n2NC(=O)c2ccc(Cl)cc2)cs1`, the inhibition zone (Staphylococcus aureus) is reported as 20 mm, the inhibition zone (Escherichia coli) is reported as 18 mm and the MIC [1] is reported as 6.25 µM. The inhibition zone (Pseudomonas aeruginosa) was 20 mm, the inhibition of growth at 6.25 µg/mL [2] was 96% and the Activity [3] was “Non-toxic”. The Inhibition (Salmonella typhi) was 14.
